Laboratory results as given in PMC8165011 (European journal of medicinal chemistry, 2021).
In brackets after ≈: the same amount, converted by molar mass.

Experiments:
E. faecalis ATCC 29212 = assay: Multistep; assay type: cell-based; conditions: for increase in resistance (in words): through the 14th passage
S. aureus ATCC 700699 = assay: Time kill assay; assay type: cell-based; conditions: 4xMIC
Procedure, shortened: (§1)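 Log-phase culture diluted to ~5 × 10^6 CFU/ml in warm CAMHB and exposed to test compound at 4xMIC at 35 °C. Samples taken every 2 h, diluted 10-fold down to 10^-5, and viable counts done by 6×6 drop plating after 18–24 h at 35 °C. Each assay run in triplicate.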

[1] = test system: human embryonic kidney (HEK293) cells; assay: Cytotoxicity against HEK293 cell line; assay type: cell-based; conditions: HEK293 IC50 / MIC for S. aureus ATCC 25923 and ATCC 700699; as high as
Procedure, shortened: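 HEK293 cells kept in EMEM with 10% FBS at 37 °C, 5% CO2. Seeded at 4000 cells/well and treated 24 h with a concentration range of test compound in DMSO. Resazurin (0.15 mg/ml solution as added) incubated 4 h more; fluorescence read at ex 560/em 590 nm. IC50 obtained by curve fitting; selectivity factor computed as IC50/MIC.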

S. aureus ATCC 33591 = assay: Time kill assay; assay type: cell-based; conditions: 4xMIC
Procedure, shortened: as §1

[2] = test system: S. aureus ATCC 700699 (MRSA) stationary phase persister cells; assay: Persister cell killing assay; assay type: cell-based; conditions: for log reduction of persister cells: within 4 h
[3] = test system: S. aureus ATCC 25923 biofilm; assay: Biofilm inhibition assay; assay type: cell-based; conditions: 2xMIC
Procedure, shortened: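 After 24 h at 35 °C: PBS washes, drying at 60 °C for 15 min, 0.1% (w/v) crystal violet for 15 min, solubilisation in 33% acetic acid, OD 620 nm. Controls: broth only, and bacteria with DMSO.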

[4] = test system: S. aureus UAMS-1 catheter-associated biofilm; assay: In vitro model of catheter-associated biofilm; assay type: cell-based; conditions: after 2 days of exposure, 20xMIC (40 μg/ml), per catheter
[5] = test system: methicillin-sensitive clinical isolate of S. aureus UAMS-1; conditions: breakpoint MIC used for comparison; ref not given; cited from earlier work
[6] = test system: E. faecalis clinical isolates (VRE); assay: MIC against clinical isolates of E. faecalis; assay type: cell-based
[7] = test system: E. faecalis ATCC 29212 preformed biofilm; assay: Biofilm destruction assay; assay type: cell-based; conditions: 2xMIC
[8] = test system: S. aureus ATCC 700699 (MRSA); assay: Multistep; assay type: cell-based; conditions: sub-lethal exposure, 21 passages
[9] = test system: S. aureus and E. faecalis biofilms; assay: Biofilm inhibition and destruction at 4x and 8xMIC; assay type: cell-based; conditions: 4x and 8xMIC (data not shown)
[10] = test system: S. aureus clinical isolates (MSSA, MRSA); assay: MIC against clinical isolates of S. aureus; assay type: cell-based; conditions: Staphylococcus aureus
[11] = test system: E. faecium clinical isolates (VRE); assay: MIC against clinical isolates of E. faecium; assay type: cell-based
[12] = test system: tested Gram-positive strains; assay: MIC assay, summary over the tested Gram-positive strains; assay type: cell-based; conditions: tested Gram-positive strains
Procedure, shortened: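 CLSI standard broth microdilution. Test compound started at 50 µg/ml and serially diluted 2-fold. Run in triplicate.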

[13] = test system: S. aureus ATCC 25923 (MSSA); assay: Multistep; assay type: cell-based; conditions: sub-lethal exposure, 21 passages
[14] = test system: lipid synthesis in S. aureus ATCC 29213; assay: Macromolecular synthesis inhibition: lipid synthesis; assay type: cell-based; conditions: MIC
[15] = test system: DNA synthesis in S. aureus ATCC 29213; assay: Macromolecular synthesis inhibition: DNA synthesis; assay type: cell-based; conditions: 0.25xMIC
[16] = test system: S. aureus ATCC 25923 preformed biofilm; assay: Biofilm destruction assay; assay type: cell-based; conditions: 2xMIC

## O=C(O)c1ccc(-n2cc(CNc3cc(Cl)c(F)c(Cl)c3)c(-c3ccc(C(F)(F)F)cc3)n2)cc1 [Compound 74, 4-[4-[(3,5-dichloro-4-fluoro-anilino)methyl]-3-[4-(trifluoromethyl)phenyl]pyrazol-1-yl]benzoic acid]
E. faecalis ATCC 29212
  increase in resistance (in words): no increase in resistance
S. aureus ATCC 700699
  time to eliminate more than 3 log values: ≤ 6 h
[1]
  Selectivity factor (IC50/MIC values): ≤ 33
S. aureus ATCC 33591
  time to eliminate more than 3 log values: ≤ 4 h
[2]; 2xMIC
  log reduction of persister cells: ~ 1 log
[2]; 4xMIC
  log reduction of persister cells: ~ 1 log
[2]; 8xMIC
  log reduction of persister cells: ~ 1 log
[3]
  biofilm formation inhibited: greater than 85%

## CN[C@H](CC(C)C)C(=O)N[C@H]1C(=O)N[C@@H](CC(N)=O)C(=O)N[C@H]2C(=O)N[C@H]3C(=O)N[C@H](C(=O)N[C@H](C(=O)O)c4cc(O)cc(O)c4-c4cc3ccc4O)[C@H](O)c3ccc(c(Cl)c3)Oc3cc2cc(c3O[C@@H]2O[C@H](CO)[C@@H](O)[C@H](O)[C@H]2O[C@H]2C[C@](C)(N)[C@H](O)[C@H](C)O2)Oc2ccc(cc2Cl)[C@H]1O [vancomycin, Vancomycin]
[4]
  average CFU counts: 1.16 × 10^7 CFU
[5]
  breakpoint MIC: ≥ 2 µg/mL
E. faecalis ATCC 29212; 14 passages
  passage after which resistance increased: 7 passage
S. aureus ATCC 700699
  time to decrease bacterial concentration below detectable limits: 8 h
[6]; E. faecalis 1091563, VRE
  MIC: >32 µg/mL
[6]; E. faecalis 1091720, VRE
  MIC: >32 µg/mL
[6]; E. faecalis 1094112, VRE
  MIC: >32 µg/mL
[6]; E. faecalis 1100440, VRE
  MIC: >32 µg/mL
[6]; Enterococcus faecalis, VRE
  MIC: > 32 µg/mL
[7]
  preformed biofilm destroyed: around 70%
[8]
  passage at which MIC doubled: 7 passage
S. aureus ATCC 33591
  time to decrease bacterial concentration below detectable limits: 8 h
[9]
  biofilm inhibition and destruction: > 95%
[2]; 64xMIC
  effect on viability of MRSA persisters (in words): did not affect the viability
[10]; ATCC29213|MRSA|MSSA, S. aureus ATCC 29213, MSSA
  MIC: 1 µg/mL (≈ 0.69 µM)
[10]; MRSA|MSSA, S. aureus 1088060, MSSA
  MIC: 0.5 µg/mL (≈ 0.345 µM)
[10]; MRSA|MSSA, S. aureus 1088064, MRSA
  MIC: 0.5 µg/mL (≈ 0.345 µM)
[10]; MRSA|MSSA, S. aureus 1088105, MSSA
  MIC: 1 µg/mL (≈ 0.69 µM)
[10]; MRSA|MSSA, S. aureus 1088610, MRSA
  MIC: 0.5 µg/mL (≈ 0.345 µM)
[10]; MRSA|MSSA, S. aureus 1088626, MSSA
  MIC: 0.5 µg/mL (≈ 0.345 µM)
[10]; MRSA|MSSA, S. aureus 1088888, MRSA
  MIC: 1 µg/mL (≈ 0.69 µM)
[10]; MRSA|MSSA, S. aureus 1089106, MRSA
  MIC: 1 µg/mL (≈ 0.69 µM)
[11]; E. faecium 1088168, VRE
  MIC: >32 µg/mL
[11]; E. faecium 1088925, VRE
  MIC: >32 µg/mL
[11]; E. faecium 1089544, VRE
  MIC: >32 µg/mL
[11]; E. faecium 1091282, VRE
  MIC: >32 µg/mL
[11]; Enterococcus faecium, VRE
  MIC: > 32 µg/mL

## O=C(O)c1ccc(-n2cc(CNc3cc(F)cc(C(F)(F)F)c3)c(-c3ccc(C(F)(F)F)cc3)n2)cc1 [Compound 59, 4-[4-[[3-fluoro-5-(trifluoromethyl)anilino]methyl]-3-[4-(trifluoromethyl)phenyl]pyrazol-1-yl]benzoic acid]
[4]
  average CFU counts: 4.74 × 10^5 CFU
E. faecalis ATCC 29212
  increase in resistance (in words): no increase in resistance
S. aureus ATCC 700699
  time to eliminate more than 3 log values: ≤ 4 h
S. aureus ATCC 700699; within 4 h of treatment
  log values of bacteria eliminated: more than 3 log
[12]
  antimicrobial activity (in words): most potent compound
[1]
  Selectivity factor (IC50/MIC values): ≤ 13
[13]
  passage at which MIC doubled: 8 passage
[14]
  inhibition of lipid synthesis: 56.2%
S. aureus ATCC 33591
  time to eliminate more than 3 log values: ≤ 4 h
S. aureus ATCC 33591; within 4 h of treatment
  log values of bacteria eliminated: more than 3 log
[9]
  biofilm inhibition and destruction: > 95%
[15]
  inhibition of DNA synthesis: approximately 44%
[16]
  preformed biofilm eliminated: around 70%
[2]; 2xMIC
  log reduction of persister cells: ~ 1 log
[2]; 8xMIC
  log reduction of persister cells: ~ 3 log
